Measured values taken from ChEMBL document CHEMBL1125381, “Synthesis and alpha-adrenergic activities of 2- and 4-substituted imidazoline and imidazole analogues” (J Med Chem, 1992).

Legend:
[1] = molecular target: T1, Adrenergic receptor alpha-1 (Rattus norvegicus, UniProt P15823+P23944+P43140); test: Compound was evaluated for Adrenergic activity against Alpha-1 adrenergic receptor from rat aorta
T1 sequence (P15823 whole entry): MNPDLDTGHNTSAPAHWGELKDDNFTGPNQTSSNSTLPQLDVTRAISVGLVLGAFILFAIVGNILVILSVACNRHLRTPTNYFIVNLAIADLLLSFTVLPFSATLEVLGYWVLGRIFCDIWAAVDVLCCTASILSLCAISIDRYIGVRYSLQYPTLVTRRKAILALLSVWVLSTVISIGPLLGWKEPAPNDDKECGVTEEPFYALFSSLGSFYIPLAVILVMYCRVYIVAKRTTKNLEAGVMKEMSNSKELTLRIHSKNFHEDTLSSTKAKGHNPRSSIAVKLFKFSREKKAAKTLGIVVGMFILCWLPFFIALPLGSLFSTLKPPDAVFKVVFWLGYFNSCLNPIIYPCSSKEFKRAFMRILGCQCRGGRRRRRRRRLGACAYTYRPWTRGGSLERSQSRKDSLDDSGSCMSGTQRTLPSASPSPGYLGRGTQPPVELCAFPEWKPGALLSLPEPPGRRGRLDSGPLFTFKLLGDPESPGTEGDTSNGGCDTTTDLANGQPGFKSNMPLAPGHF
T1 sequence (P23944 whole entry): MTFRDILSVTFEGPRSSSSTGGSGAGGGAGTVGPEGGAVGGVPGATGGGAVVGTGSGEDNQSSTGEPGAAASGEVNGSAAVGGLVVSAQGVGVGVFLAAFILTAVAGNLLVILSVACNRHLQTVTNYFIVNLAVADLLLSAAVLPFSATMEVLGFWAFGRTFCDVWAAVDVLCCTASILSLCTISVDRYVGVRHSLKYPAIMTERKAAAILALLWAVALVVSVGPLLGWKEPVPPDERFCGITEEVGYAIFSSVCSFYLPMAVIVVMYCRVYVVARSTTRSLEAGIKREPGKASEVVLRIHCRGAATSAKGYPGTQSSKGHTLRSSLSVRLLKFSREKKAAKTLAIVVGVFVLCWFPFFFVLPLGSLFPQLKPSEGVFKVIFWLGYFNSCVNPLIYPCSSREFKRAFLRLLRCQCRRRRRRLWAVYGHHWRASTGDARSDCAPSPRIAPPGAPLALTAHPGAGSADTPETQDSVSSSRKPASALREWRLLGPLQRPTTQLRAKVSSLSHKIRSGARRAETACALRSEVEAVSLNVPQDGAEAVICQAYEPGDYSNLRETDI
T1 sequence (P43140 whole entry): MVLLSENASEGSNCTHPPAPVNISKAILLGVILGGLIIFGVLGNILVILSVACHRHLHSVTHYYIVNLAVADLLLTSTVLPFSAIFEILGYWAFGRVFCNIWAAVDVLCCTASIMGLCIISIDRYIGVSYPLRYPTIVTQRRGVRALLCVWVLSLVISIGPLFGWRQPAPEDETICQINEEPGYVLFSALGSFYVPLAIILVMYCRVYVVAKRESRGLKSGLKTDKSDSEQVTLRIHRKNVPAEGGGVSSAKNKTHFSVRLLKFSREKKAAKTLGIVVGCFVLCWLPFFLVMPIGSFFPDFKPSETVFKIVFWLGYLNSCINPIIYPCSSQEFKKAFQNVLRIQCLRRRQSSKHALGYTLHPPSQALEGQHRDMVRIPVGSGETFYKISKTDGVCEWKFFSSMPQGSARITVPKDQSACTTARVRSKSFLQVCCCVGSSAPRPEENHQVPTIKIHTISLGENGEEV

Rattus norvegicus [2] = organism: Rattus norvegicus; test: Percent maximal analogue response relative to phenylephrine =100%; format: functional
In short: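 Rat aorta (α1) contraction. The maximal response to each analogue is expressed as percent of the maximal response to the reference agonist phenylephrine (phenylephrine = 100%). Mean ± SEM, N = 4.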

[3] = molecular target: T2, Adrenergic receptor alpha-2 (Homo sapiens, UniProt P08913+P18825+P18089); test: Compound was evaluated for Adrenergic activity against Alpha-2 adrenergic receptor in human platelets
T2 sequence (P08913 whole entry): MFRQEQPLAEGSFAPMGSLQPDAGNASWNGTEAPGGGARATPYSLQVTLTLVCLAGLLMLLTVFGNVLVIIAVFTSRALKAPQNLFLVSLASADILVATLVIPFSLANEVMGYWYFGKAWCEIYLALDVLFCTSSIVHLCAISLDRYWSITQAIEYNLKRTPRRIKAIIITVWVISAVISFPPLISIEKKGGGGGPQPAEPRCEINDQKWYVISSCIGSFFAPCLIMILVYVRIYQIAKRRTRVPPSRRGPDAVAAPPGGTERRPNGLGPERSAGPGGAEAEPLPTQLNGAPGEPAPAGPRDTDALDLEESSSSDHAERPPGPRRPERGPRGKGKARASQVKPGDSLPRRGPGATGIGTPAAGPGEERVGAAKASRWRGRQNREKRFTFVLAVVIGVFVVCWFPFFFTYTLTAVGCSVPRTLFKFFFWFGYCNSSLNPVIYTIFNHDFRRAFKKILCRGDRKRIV
T2 sequence (P18825 whole entry): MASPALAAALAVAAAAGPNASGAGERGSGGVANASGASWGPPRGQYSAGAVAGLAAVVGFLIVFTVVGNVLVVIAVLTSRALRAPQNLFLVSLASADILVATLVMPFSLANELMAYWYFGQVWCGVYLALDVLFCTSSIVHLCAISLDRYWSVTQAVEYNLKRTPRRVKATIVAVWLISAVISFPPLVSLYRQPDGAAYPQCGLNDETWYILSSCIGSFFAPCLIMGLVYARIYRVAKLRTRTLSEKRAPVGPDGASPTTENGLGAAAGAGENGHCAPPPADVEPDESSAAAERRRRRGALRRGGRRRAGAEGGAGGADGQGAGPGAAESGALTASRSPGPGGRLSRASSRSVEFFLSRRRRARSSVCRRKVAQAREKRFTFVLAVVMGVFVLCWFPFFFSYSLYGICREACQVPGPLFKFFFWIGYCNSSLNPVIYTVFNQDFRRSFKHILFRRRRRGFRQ
T2 sequence (P18089 whole entry): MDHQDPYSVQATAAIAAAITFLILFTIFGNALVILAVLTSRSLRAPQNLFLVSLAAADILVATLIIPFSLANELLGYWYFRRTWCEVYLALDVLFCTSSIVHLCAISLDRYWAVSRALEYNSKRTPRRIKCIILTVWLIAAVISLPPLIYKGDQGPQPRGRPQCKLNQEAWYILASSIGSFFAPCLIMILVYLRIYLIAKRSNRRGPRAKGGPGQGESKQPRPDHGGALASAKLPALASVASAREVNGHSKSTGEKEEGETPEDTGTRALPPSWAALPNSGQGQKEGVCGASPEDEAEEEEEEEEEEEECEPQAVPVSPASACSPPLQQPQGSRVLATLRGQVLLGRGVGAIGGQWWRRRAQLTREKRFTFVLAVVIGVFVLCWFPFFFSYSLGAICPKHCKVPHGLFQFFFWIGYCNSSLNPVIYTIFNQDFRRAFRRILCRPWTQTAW
In short: (§1)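 Platelet-rich plasma from drug-free human volunteers (no medication for 10 days) treated with 1 mM aspirin. Inhibitors added at various concentrations 1 min before epinephrine. Read-out is primary-wave aggregation. […] Potency ratio = IC50 of medetomidine / IC50 of analogue.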

[4] = Potency ratio is defined as EC50 (medetomidine) / EC50 (compound)
[5] = Potency ratio is defined as IC50(medetomidine)/IC50(compound); in short: as §1
[6] = molecular target: T2, Adrenergic receptor alpha-2; test: Compound was tested for Adrenergic activity against Alpha-2 adrenergic receptor from rat aorta; format: tissue-based
Rattus norvegicus [7] = organism: Rattus norvegicus; test: Molar concentration of analogue which shifts concentration curve of phenylephrine to the right by 2-fold (0.3 log units); format: functional
In short: (§2)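 Rat aorta (α1) antagonism. KB is the molar analogue concentration that shifts the phenylephrine concentration-response curve 2-fold (0.3 log units) to the right. Derived by computerized analysis of the concentration-response data.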

[8] = molecular target: Adrenergic receptor alpha-1 (Rattus norvegicus) (UniProt P15823+P23944+P43140); test: Molar concentration towards Alpha-1 adrenergic receptor which shifts concentration curve of phenylephrine to the right by 2-fold (0.3 log units); in short: as §2

Row | SMILES | EC50 [1] [nM] | Max (Rattus norvegicus [2]) [%] | IC50 [3] [nM] | Potency ratio [4] | Potency ratio [5] | IC50 [6] [nM] | KB (Rattus norvegicus [7]) [µM] | Kb [8] [nM]
1 | Cc1cccc(C(C)c2c[nH]cn2)c1C.Cl (stereo not given) [MEDETOMIDINE HYDROCHLORIDE] | 310 | 42 | – | – | – | – | – | –
2 | CC(c1ncc[nH]1)c1cccc2ccccc12.Cl (stereo not given) | – | 40 | 0.26 | 0.04 | 0.013 | – | – | –
3 | CC(C1=NCCN1)c1cccc2ccccc12.Cl (stereo not given) | – | 62 | 0.014 | 0.57 | 0.24 | – | – | –
4 | Cl.c1ccc2c(CC3=NCCN3)cccc2c1 [NAPHAZOLINE HYDROCHLORIDE] | – | 68 | – | – | – | – | – | –
5 | CC(c1c[nH]cn1)c1cccc2ccccc12.Cl (stereo not given) | 200 | 27 | – | 1.6 | 0.97 | 0.0034 | – | –
6 | CC(c1ccc2ccccc2c1)c1ncc[nH]1.O=C(O)C(=O)O (stereo not given) | – | – | 0.61 | – | 0.0054 | – | 1.5e-06 | –
7 | Cl.c1ccc2c(Cc3ncc[nH]3)cccc2c1 | 200 | 56 | 0.034 | 1.6 | 0.097 | – | – | –
8 | CC(c1ccc2ccccc2c1)c1c[nH]cn1.Cl (stereo not given) | – | – | 0.12 | – | 0.028 | – | – | 68
9 | CC(C1=NCCN1)c1ccc2ccccc2c1.Cl (stereo not given) | – | – | 0.016 | – | 0.21 | – | 0.26 | –
